Screens as filed in PubChem BioAssay.
DNMT1 block: inhibitors of human DNMT1; DNMT1 molecular beacon, Hinp1I cleavage, fluorescence; inhibition (reported as % activation of signal), % at 10 µM; AID 588458; P26358; 360,000 compounds, 0.83% hits; in the data active means inhibition above about 50%
LMPTP inh: blocks human LMPTP phosphatase | P24666 | recombinant LMPTP-A, OMFP fluorogenic substrate, fluorescence intensity | inhibition, % at 20 µM | 360,000 compounds, 0.22% hits;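 active means compounds that cut the enzyme signal by at least half of the control window in the single-dose screen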
Target sequence (P24666 whole entry, looked up): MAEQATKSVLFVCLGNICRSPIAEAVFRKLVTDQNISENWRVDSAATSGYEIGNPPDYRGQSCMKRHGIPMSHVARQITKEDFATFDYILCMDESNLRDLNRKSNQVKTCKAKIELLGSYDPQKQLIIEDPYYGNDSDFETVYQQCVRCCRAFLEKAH
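material = LMPTP-A | quantity = 0.625 nM enzyme | reagent = OMFP substrate, 400 µM final | buffer or medium = Bis-Tris pH 6.0, DTT, detergent | detection = endpoint fluorescence intensity from OMFP dephosphorylation | dosing = single 20 µM dose | read-out basis = % inhibition relative to no-enzyme and uninhibited control wells | control set = no-enzyme and uninhibited controls | timing = 50 min at room temperature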
SUMO1-SIM PPI: SUMO1-SIM interaction modulation. inhibition, % at 20 µM. P63165. SUMO1 binding to a labelled peptide, TR-FRET, 1 h. 360,000 compounds, 0.33% hits; in the data active means inhibition above about 37%
Target sequence (P63165 whole entry, looked up): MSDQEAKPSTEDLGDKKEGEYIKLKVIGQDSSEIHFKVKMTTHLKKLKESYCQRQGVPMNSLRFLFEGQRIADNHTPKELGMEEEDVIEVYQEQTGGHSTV
Scp1 inh: blocks human Scp-1 phosphatase activity; inhibition, % at 20 µM; Recombinant Scp1, phosphopeptide, malachite green phosphate absorbance; 340,000 compounds, 0.88% hits; AID 493091; Q9GZU7;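 active means inhibition above about 50% at 20 µM, limit read from the data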
Target sequence (Q9GZU7 76-261 limits assumed): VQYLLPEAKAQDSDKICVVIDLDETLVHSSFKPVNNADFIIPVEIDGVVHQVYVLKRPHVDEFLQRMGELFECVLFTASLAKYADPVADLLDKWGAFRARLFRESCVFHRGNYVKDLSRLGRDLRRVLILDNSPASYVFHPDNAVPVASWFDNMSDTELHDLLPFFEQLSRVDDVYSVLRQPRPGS
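Assay system: SCP-1 catalytic fragment, aa 76-261 | Buffer or medium: Tris acetate buffer pH 5.5 with MgCl2 and Tween-20 | Compound: One concentration, 20 µM, with 1.0% DMSO | Also added: Phospho 17-mer peptide substrate | Signal: Absorbance at 630 nm | Incubation: 45 min enzyme reaction at room temperature | Measure: % inhibition of SCP-1 phosphate liberation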
STEP inh: blocks human striatal-enriched tyrosine phosphatase; 360,000 compounds, 0.25% hits; inhibition, % at 20 µM; P54829; AID 588621; recombinant STEP, OMFP fluorogenic substrate, fluorescence;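 active means inhibition at 20 µM, scaled per plate between control wells, above about 37%, limit read from the data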
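Material: STEP (striatal-enriched tyrosine phosphatase) enzyme, cell-free | Medium: 50 mM Bis-Tris pH 6.0 with 2.5 mM DTT and 0.005% Tween 20 | Read-out: Percent inhibition scaled to no-enzyme and uninhibited-enzyme controls, plate-pattern corrected | Signal: Fluorescence read at 480 nm ex / 540 nm em | Times: 20 min reaction, room temperature, in the dark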
Beacon interf DR: shows spectral interference in the DNMT1 beacon assay; IC50, µM; 200 tested, under 10 active; AID 602382; molecular beacon fluorescence, spectral interference counter-screen; shares compounds with DNMT1 block
DNMT1 confirm: confirmation of human DNMT1 inhibitors | shares compounds with DNMT1 block | DNMT1 molecular beacon HinP1I cleavage, fluorescence | inhibition, % at 10 µM | 2,300 compounds, 8% hits | AID 602385;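 active means average inhibition of at least 30% in the single-concentration confirmation test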
Beacon interf: counter-screen for DNMT1 inhibitors: spectral interference | 2,300 compounds, 1% hits | DNMT1 molecular beacon spectral interference counterscreen, fluorescence 485/520 | shares compounds with DNMT1 block | activation (fluorescence interference), % at 10 µM | AID 602387;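 active means activation of at least 30% at 10 µM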;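 further: DNMT1 catalytic domain with a HinP1I cleavage step and a FAM/dabcyl DNA beacon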
STEP conf: confirmation of human STEP phosphatase inhibitors; shares compounds with STEP inh; recombinant STEP, OMFP fluorogenic substrate, fluorescence; inhibition, % at 20 µM; 520 compounds, 32% hits; AID 623866
Of the large screens only hits and unclear results are named; the others gave an inactive call (follow-up assays come after a bar, where shown). Hits are enriched below; roughly 1.7% of the tested compounds scored in any of these assays. Unless noted, how the calls were made is not given here.

N#CC(C#N)=C(N)c1cccnc1	DNMT1 block 62 | DNMT1 confirm inactive | Beacon interf inactive
COC(=O)C1=C(c2ccc(OCc3ccccc3)c(F)c2)C[C@@H]2CC[C@H]1N2C	none (no result: Scp1 inh)
COc1ccc(OC(=O)N(C)C[C@@H]2OCc3cnnn3CCCC(=O)N([C@H](C)CO)C[C@H]2C)cc1	none (no result: Scp1 inh)
CCOC(=O)[C@]12Cc3ccccc3[C@H]1N(CCC(=O)OC)C(=O)c1cc(OC)ccc12	none (no result: DNMT1 block, Scp1 inh, STEP inh)
O=C1c2ccccc2-c2cccc3cccc1c23	DNMT1 block 54 | Beacon interf DR inactive | DNMT1 confirm 35 | Beacon interf inactive
Cc1cccc(N2C(=O)NC(=O)/C(=C\c3cc(C)n(-c4sc5c(c4C#N)CCCC5)c3C)C2=O)c1C	DNMT1 block 71, SUMO1-SIM PPI 54 | DNMT1 confirm inactive | Beacon interf inactive
C=CCNC(=O)c1c(N)n(Cc2ccco2)c2nc3ccccc3nc12	DNMT1 block 102 | DNMT1 confirm inactive | Beacon interf inactive
CN(C)C1C(=O)C(C(N)=O)=C(O)C2(O)C(=O)C3=C(O)c4c(O)cccc4C(C)(O)C3CC12 (configuration not stated)	none
Cc1ccc(N2C(=O)NC(=O)/C(=C/c3cnn(-c4ccc(C)cc4)c3)C2=O)cc1	none
CCCCCCn1c(=O)c(C(=O)Nc2ncccc2O)c(O)c2ccccc21	DNMT1 block 70 | DNMT1 confirm inactive | Beacon interf inactive
CCOC(=O)[C@]12Cc3cc(OC)ccc3[C@H]1N(C1CCCCC1)C(=O)c1ccccc12	none (no result: DNMT1 block, Scp1 inh, STEP inh)
CN1CCC2(CC1)N=C(c1ccc(F)cc1)C(=S)N2	STEP inh 78 | STEP conf 28
Cc1cc(C)cc(N2C(=O)NC(=O)/C(=C\C=C\c3ccco3)C2=O)c1	DNMT1 block 74 | DNMT1 confirm inactive | Beacon interf inactive
O=[N+]([O-])c1[nH]cnc1Br	none
C/C(=C/CCC(C)[C@H]1CC[C@@]2(C)C3=C(CC[C@]12C)[C@@]1(C)CCC(=O)C(C)(C)[C@@H]1CC3)C(=O)O (some centres not stated)	DNMT1 block 60, SUMO1-SIM PPI 41 | Beacon interf DR inactive | DNMT1 confirm inactive | Beacon interf inactive
Cn1cccc1/C=C1/C(=O)NC(=S)N(Cc2ccc(F)cc2)C1=O	DNMT1 block 91, SUMO1-SIM PPI 64 | Beacon interf DR inactive | DNMT1 confirm 105 | Beacon interf inactive
CN(C)c1ccc(/C=C2/C(=O)NC(=O)N(Cc3ccco3)C2=O)cc1	DNMT1 block 94 | DNMT1 confirm inactive | Beacon interf inactive
O=C1NC(=O)N(Cc2ccco2)C(=O)/C1=C/c1cccn1CCOc1ccccc1Cl	DNMT1 block 69 | DNMT1 confirm inactive | Beacon interf inactive
Cc1cc(C)c(S(=O)(=O)N2Cc3ccccc3-n3nncc3C2)c(C)c1	none (no result: Scp1 inh)
C#C[C@]1(O)[C@H](O)CC2C3CC[C@H]4C[C@@H](O)CC[C@]4(C)C3CC[C@@]21C (some centres not stated)	DNMT1 block 67 (no result: Scp1 inh) | DNMT1 confirm inactive | Beacon interf inactive
O=C1NC(=S)NC(=O)C1=Cc1cccn1-c1ccc(O)cc1	DNMT1 block 84, Scp1 inh 56 | Beacon interf DR inactive | DNMT1 confirm 65 | Beacon interf inactive
COc1ccc(/C=N/N=C(/N)N[N+](=O)[O-])c(OC)c1	none
CN1/C(=C\C=C2C(=O)NC(=S)NC2=O)C(C)(C)c2ccccc21	DNMT1 block 81 | DNMT1 confirm 55 | Beacon interf 51
CCCCN1C(=O)/C(=C/C=C/c2ccco2)C(=O)NC1=S	DNMT1 block 107, Scp1 inh 74 | Beacon interf DR inactive | DNMT1 confirm inactive | Beacon interf inactive
COc1ccc(OC(=O)N(C)C[C@@H]2OCc3ccccc3-c3c(n(C)c4ccccc34)C(=O)N([C@H](C)CO)C[C@@H]2C)cc1	none (no result: Scp1 inh)
COc1nc2ccccc2c(=O)n1-c1ccc(C)cc1	DNMT1 block 88 | DNMT1 confirm inactive | Beacon interf inactive
COC(=O)[C@@H]1N=C(c2ccc(OC)cc2)O[C@]12C(=O)N(Cc1ccc(OC)cc1)c1ccccc12	none (no result: DNMT1 block, Scp1 inh, STEP inh)
O=C1c2ccccc2-c2cc3ccccc3cc21	none
N/C(=N\N=C/c1ccc(-c2ccc(O)c(C(=O)O)c2)o1)N[N+](=O)[O-]	DNMT1 block 88, Scp1 inh 80, STEP inh 71 | Beacon interf DR inactive | DNMT1 confirm 96 | Beacon interf inactive
COc1ccc(CCn2c(O)c(C=NCc3ccc4c(c3)OCO4)c(=O)[nH]c2=O)cc1OC	none
Cc1cccc(N2C(=O)NC(=O)/C(=C\c3ccc4c(c3)CCCN4Cc3ccccc3)C2=O)c1	none
Cc1cc(C)cc(N2C(=O)NC(=O)/C(=C\c3cccn3-c3ccc(Cl)cc3)C2=O)c1	none
O=C1NC(=O)N(Cc2ccc(F)cc2)C(=O)/C1=C\C=C\c1ccco1	none
CN(C)c1ccc(/C=C2\C(=O)NC(=O)N(CCc3ccc(F)cc3)C2=O)cc1	none
CC1(C)OC(c2ccccc2)=C/C(=C/C=C2C(=O)NC(=S)NC2=O)O1	none (no result: DNMT1 block, LMPTP inh, SUMO1-SIM PPI, STEP inh)
CC(C)c1ccc(N2C(=O)NC(=O)/C(=C/C=C/c3ccco3)C2=O)cc1	DNMT1 block 86 | DNMT1 confirm inactive | Beacon interf inactive
CC[C@H]1CN2CCC1C[C@H]2[C@H](O)c1ccnc2ccc(OC)cc12 (some centres not stated)	LMPTP inh 65, SUMO1-SIM PPI 55, STEP inh 48 | STEP conf inactive
CC(C)(C)n1nnnc1C(c1cccc2ccccc12)N1CCC2(CC1)C(=O)NCN2c1ccccc1 (configuration not stated)	none (no result: Scp1 inh)
